For assay [1], the system named is Escherichia coli. The assay is described as follows: Antibacterial activity against Escherichia coli NCIM 2256 by agar method. In kind it is functional. Summed up: (§1)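 Read-out was the minimum inhibitory concentration (MIC), determined by the standard agar method. Ciprofloxacin and ampicillin served as reference antibacterial standards.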
Assay [2] deals with Staphylococcus aureus. The assay is described as follows: Antibacterial activity against Staphylococcus aureus NCIM 2901 by agar method. In kind it is functional. The method, boiled down:
as §1

For assay [3], the system named is Pseudomonas aeruginosa. The assay is described as follows: Antibacterial activity against Pseudomonas aeruginosa NCIM 2036 by agar method. The format is functional. Summed up: as §1
In assay [4] the test system is Bacillus subtilis. Put plainly: Antibacterial activity against Bacillus subtilis NCIM 2063 by agar method. In kind it is functional. Summed up:
as §1

Assay [5] concerns Candida albicans. The assay is described as follows: Antifungal activity against Candida albicans NCIM 3471 by agar method. In kind it is functional. The method, boiled down: (§2)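 MIC values were obtained with the standard agar method, with miconazole as the reference antifungal standard.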
In assay [6] the test system is Aspergillus niger. Put plainly: Antifungal activity against Aspergillus niger NCIM 1196 by agar method. In kind it is functional. The method, boiled down:
as §2

Assay [7] relates to Pseudomonas aeruginosa. The assay is described as follows: Antibacterial activity against Pseudomonas aeruginosa NCIM 2036 up to 400 ug/ml by agar method. The format is functional, organism-based. The method, boiled down: as §1
Assay [8] relates to Bacillus subtilis. The assay is described as follows: Antibacterial activity against Bacillus subtilis NCIM 2063 up to 400 ug/ml by agar method. In kind it is functional, organism-based. The method, boiled down:
as §1

SMILES strings stand for the structures. Values after ≈ are worked out from the molar mass of the structure shown. Active and inactive are the calls of the source. The rule behind the calls is not given here.

As to `Fc1ccc(-c2nnc(CN3CCc4ccsc4C3)o2)cc1`, the MIC in assay [1] turned out to be 25 µg/mL (≈ 79.3 µM); in assay [2] it was 25 µg/mL (≈ 79.3 µM); in assay [3], 100 µg/mL (≈ 317 µM); in assay [4], 50 µg/mL (≈ 159 µM); in assay [5] it was 20 µg/mL (≈ 63.4 µM); in assay [6] it was 60 µg/mL (≈ 190 µM).

With `COc1ccc(-c2nnc(CN3CCc4ccsc4C3)o2)cc1`, the MIC in assay [1] is 125 µg/mL (≈ 382 µM); in assay [2] it was 100 µg/mL (≈ 305 µM); in assay [3] it was 175 µg/mL (≈ 534 µM); in assay [4], 125 µg/mL (≈ 382 µM); in assay [5], 80 µg/mL (≈ 244 µM); in assay [6], 140 µg/mL (≈ 428 µM).

Take `O=C(O)c1cn(C2CC2)c2cc(N3CCNCC3)c(F)cc2c1=O` [CIPROFLOXACIN]: the results for the MIC in assay [1] and in assay [2] were 25 µg/mL (≈ 75.4 µM) and 50 µg/mL (≈ 151 µM), respectively.

For `c1c[nH]c(-c2nnc(CN3CCc4ccsc4C3)o2)c1`, the MIC in assay [1] was determined as 50 µg/mL (≈ 175 µM); in assay [2], 75 µg/mL (≈ 262 µM); in assay [3], 125 µg/mL (≈ 437 µM); in assay [4], 100 µg/mL (≈ 349 µM); in assay [5] it was 60 µg/mL (≈ 210 µM); in assay [6], 120 µg/mL (≈ 419 µM).

`CC1(C)S[C@@H]2[C@H](NC(=O)[C@H](N)c3ccccc3)C(=O)N2[C@H]1C(=O)O` [AMPICILLIN]: the MIC in assay [1] worked out at 100 µg/mL (≈ 286 µM); in assay [2], 250 µg/mL (≈ 715 µM); in assay [3] it was 100 µg/mL (≈ 286 µM); in assay [4], 250 µg/mL (≈ 715 µM).

Take `c1ccc(-c2nnc(CN3CCc4ccsc4C3)o2)cc1`: the MIC in assay [1] came out at 150 µg/mL (≈ 504 µM); in assay [2] it was 125 µg/mL (≈ 420 µM); in assay [3] it was 300 µg/mL (≈ 1010 µM); in assay [4], 150 µg/mL (≈ 504 µM); in assay [5], 80 µg/mL (≈ 269 µM); in assay [6], 160 µg/mL (≈ 538 µM).

For the molecule `Clc1ccc(-c2nnc(CN3CCc4ccsc4C3)o2)c(Cl)c1`, the MIC in assay [1] is 50 µg/mL (≈ 137 µM); in assay [2] it was 75 µg/mL (≈ 205 µM); in assay [3], 125 µg/mL (≈ 341 µM); in assay [4], 75 µg/mL (≈ 205 µM); in assay [5], 20 µg/mL (≈ 54.6 µM); in assay [6], 60 µg/mL (≈ 164 µM).

Take `Clc1ccc(COC(Cn2ccnc2)c2ccc(Cl)cc2Cl)c(Cl)c1` (stereo not given) [MICONAZOLE]: the MIC was determined as 25 µg/mL (≈ 60.1 µM) in assay [5] and 12.5 µg/mL (≈ 30 µM) in assay [6].

For `Clc1cccc(Cl)c1-c1nnc(CN2CCc3ccsc3C2)o1`, the MIC in assay [1] came out at 50 µg/mL (≈ 137 µM); in assay [2] it was 50 µg/mL (≈ 137 µM); in assay [3], 100 µg/mL (≈ 273 µM); in assay [4], 50 µg/mL (≈ 137 µM); in assay [5], 20 µg/mL (≈ 54.6 µM); in assay [6], 120 µg/mL (≈ 328 µM).

For `c1csc(-c2nnc(CN3CCc4ccsc4C3)o2)c1`, the MIC in assay [1] is 25 µg/mL (≈ 82.4 µM); in assay [2], 75 µg/mL (≈ 247 µM); in assay [3], 150 µg/mL (≈ 494 µM); in assay [4], 50 µg/mL (≈ 165 µM); in assay [5], 40 µg/mL (≈ 132 µM); in assay [6], 80 µg/mL (≈ 264 µM).

As for `c1ccc(-c2nnc(CN3CCc4ccsc4C3)o2)nc1`, the MIC in assay [1] amounted to 50 µg/mL (≈ 168 µM); in assay [2], 50 µg/mL (≈ 168 µM); in assay [3], 150 µg/mL (≈ 503 µM); in assay [4], 100 µg/mL (≈ 335 µM); in assay [5], 40 µg/mL (≈ 134 µM); in assay [6], 60 µg/mL (≈ 201 µM).

On to `Oc1ccc(-c2nnc(CN3CCc4ccsc4C3)o2)cc1`, for which the outcome in assay [7] and in assay [8] was inactive. Also, the MIC in assay [1] is 175 µg/mL (≈ 558 µM); in assay [2], 175 µg/mL (≈ 558 µM); in assay [5] it was 60 µg/mL (≈ 191 µM); in assay [6] it was 140 µg/mL (≈ 447 µM).

Turning to `Clc1ccccc1-c1nnc(CN2CCc3ccsc3C2)o1`, the MIC in assay [1] was determined as 125 µg/mL (≈ 377 µM); in assay [2], 100 µg/mL (≈ 301 µM); in assay [3], 200 µg/mL (≈ 603 µM); in assay [4], 100 µg/mL (≈ 301 µM); in assay [5], 80 µg/mL (≈ 241 µM); in assay [6] it was 140 µg/mL (≈ 422 µM).

With `Oc1ccc(-c2nnc(CN3CCc4ccsc4C3)o2)cc1O`, the outcome in assay [7] and in assay [8] was inactive. Besides, the MIC came out at 125 µg/mL (≈ 379 µM) in assay [1], 100 µg/mL (≈ 304 µM) in assay [2], 40 µg/mL (≈ 121 µM) in assay [5] and 100 µg/mL (≈ 304 µM) in assay [6].

Consider `Clc1ccc(-c2nnc(CN3CCc4ccsc4C3)o2)cc1`, for which the MIC is 100 µg/mL (≈ 301 µM) in assay [1]; 75 µg/mL (≈ 226 µM) in assay [2]; 250 µg/mL (≈ 753 µM) in assay [3]; 100 µg/mL (≈ 301 µM) in assay [4]; 60 µg/mL (≈ 181 µM) in assay [5]; 100 µg/mL (≈ 301 µM) in assay [6].

As a reminder, the MIC is the lowest concentration that inhibits growth of the organism. A low value points to inhibition by little substance.

Values taken from ChEMBL document CHEMBL2346584, “Microwave assisted nano (ZnO-TiO2) catalyzed synthesis of some new 4,5,6,7-tetrahydro-6-((5-substituted-1,3,4-oxadiazol-2-yl)methyl)thieno[2,3-c]pyridine as antimicrobial agents” (2013).
